# In PMC4201343 (ACS Chemical Biology, 2014):
# Counter-ions that a name gives are not always drawn. Like-named read-outs stand apart in the source and are kept apart here.
# What was measured:
# [1] = system: HCV genotype 2a isolate (JFH1); conditions: 20 μM of each compound; ref Gastaminza et al.[9]; cited from earlier work
# E. coli SSB = E. coli SSB (Escherichia coli, UniProt P0AGE0); assay: FP-based binding assay with SSB in place of NS3h; conditions: for inhibition at 100 µM: read-out: SSB (% I): percent inhibition of SSB binding to Cy5-dT15; for SSB binding inhibition relative to NS3h binding inhibition: 100 μM; for SSB (% I): percent inhibition of SSB binding to Cy5-dT15: 100 μM of each compound
# How it was run: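 Fluorescence polarisation assay with E. coli SSB in place of NS3h, using Cy5-dT15 (or Cy5-rU15 for titrations). Screen compounds were pin-transferred to 100 μM final, 1% DMSO. Excitation 635 nm, emission 667 nm; G-factor from probe-only wells. Percent inhibition was normalised to DMSO and to unlabeled dT20 or 100 μM primuline controls.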
# HCV NS3h = biological target: T1, HCV NS3h (Hepatitis C virus genotype 1b, UniProt Q9WMX2); assay: FP-based binding assay, NS3h displacement from Cy5-dT15 DNA; design: species or system hepatitis C virus genotype 1b (con1); conditions: for inhibition at 100 µM: read-out: NS3h (% I): percent inhibition of NS3h binding to Cy5-dT15, 100 μM of each compound; for NS3h (% I): percent inhibition of NS3h binding to Cy5-dT15: 100 μM of each compound; for ability to inhibit HCV helicase binding to DNA (in words): compared with ebselen
# T1 sequence (Q9WMX2 1190-1657 limits assumed): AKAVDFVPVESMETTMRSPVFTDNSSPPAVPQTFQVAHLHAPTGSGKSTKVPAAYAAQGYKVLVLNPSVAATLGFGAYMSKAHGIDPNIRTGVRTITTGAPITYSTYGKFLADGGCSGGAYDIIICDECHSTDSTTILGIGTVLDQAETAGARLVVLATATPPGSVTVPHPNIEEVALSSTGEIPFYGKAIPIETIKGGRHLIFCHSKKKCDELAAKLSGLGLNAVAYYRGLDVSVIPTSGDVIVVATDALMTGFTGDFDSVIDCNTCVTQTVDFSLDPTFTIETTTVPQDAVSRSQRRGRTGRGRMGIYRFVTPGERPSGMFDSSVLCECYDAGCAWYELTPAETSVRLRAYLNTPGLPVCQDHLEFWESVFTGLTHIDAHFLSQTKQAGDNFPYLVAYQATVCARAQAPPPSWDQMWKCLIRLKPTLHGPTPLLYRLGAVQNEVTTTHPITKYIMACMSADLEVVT
# How it was run: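 Fluorescence polarization with Cy5-dT15 and NS3h: excitation 635 nm; parallel and perpendicular emission read at 667 nm; G-factor taken from probe-only wells. % inhibition normalized to DMSO-only (negative) and 200 nM dT20 or 100 μM primuline (positive) controls. Single-point tests at 100 μM. IC50 is the concentration displacing 50% of NS3h from DNA. Reversibility: 10 μM NS3h preincubated 1 h with test compound, then diluted 100–100 000-fold into Cy5-dT15 and compared with untreated controls.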
# [2] = system: HCV Con1/1b Rluc subgenomic replicon in Huh-7.5 cells; assay: HCV subgenomic replicon assay; format: cell-based, hepatitis C virus genotype 1b; conditions: for antiviral potency relative to ebsulfur/ebselen (times more potent): replicon; for therapeutic index (CC50/EC50): replicon EC50 and Huh7.5 CC50
# How it was run: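 Huh-7.5 cells carrying a stable genotype 1b Con1 Renilla luciferase subgenomic replicon (kept in 0.25 mg/mL Geneticin) were seeded at 10 × 10^3 per well. Two-fold compound series, 0.5% final DMSO, 3 days at 37 °C, 5% CO2. Washed cells were lysed and Renilla luminescence read. EC50 is the concentration halving Rluc; CC50 comes from a parallel CellTiter-Glo viability run; three independent titrations.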
# NS3h_1b(con1) [3] = biological target: T2, NS3h_1b(con1) (Hepatitis C virus genotype 1b, con1 …, UniProt Q9WMX2 1190-1657); assay: fluorescence polarization
# SSB = SSB (Escherichia coli, UniProt P0AGE0 1-178); assay: fluorescence polarization
# NS3h_1b(con1) [4] = biological target: T2, NS3h_1b(con1); assay: fluorescence polarization; remark: listed apart in the source
# NS3h_2a(JFH1) = NS3h_2a(JFH1) (Hepatitis C virus genotype 2a, JFH1, UniProt Q99IB8 1194-1661); assay: fluorescence polarization
# NS3h_1b(con1) [5] = biological target: T2, NS3h_1b(con1); assay: fluorescence polarization; remark: listed apart in the source
# E. coli SSB, sequence (P0AGE0 2-178 limits assumed): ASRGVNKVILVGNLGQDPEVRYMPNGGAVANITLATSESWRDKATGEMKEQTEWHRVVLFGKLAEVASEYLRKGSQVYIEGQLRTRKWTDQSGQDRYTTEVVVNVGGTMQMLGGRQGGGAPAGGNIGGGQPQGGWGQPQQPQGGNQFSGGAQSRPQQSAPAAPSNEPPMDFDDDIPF
# SSB, sequence (P0AGE0 whole entry): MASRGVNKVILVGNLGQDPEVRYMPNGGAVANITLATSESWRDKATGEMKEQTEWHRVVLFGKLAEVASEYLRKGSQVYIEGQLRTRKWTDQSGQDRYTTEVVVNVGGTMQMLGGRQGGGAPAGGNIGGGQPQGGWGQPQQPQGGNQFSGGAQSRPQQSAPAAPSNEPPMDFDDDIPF
# NS3h_2a(JFH1), sequence (Q99IB8 1194-1661): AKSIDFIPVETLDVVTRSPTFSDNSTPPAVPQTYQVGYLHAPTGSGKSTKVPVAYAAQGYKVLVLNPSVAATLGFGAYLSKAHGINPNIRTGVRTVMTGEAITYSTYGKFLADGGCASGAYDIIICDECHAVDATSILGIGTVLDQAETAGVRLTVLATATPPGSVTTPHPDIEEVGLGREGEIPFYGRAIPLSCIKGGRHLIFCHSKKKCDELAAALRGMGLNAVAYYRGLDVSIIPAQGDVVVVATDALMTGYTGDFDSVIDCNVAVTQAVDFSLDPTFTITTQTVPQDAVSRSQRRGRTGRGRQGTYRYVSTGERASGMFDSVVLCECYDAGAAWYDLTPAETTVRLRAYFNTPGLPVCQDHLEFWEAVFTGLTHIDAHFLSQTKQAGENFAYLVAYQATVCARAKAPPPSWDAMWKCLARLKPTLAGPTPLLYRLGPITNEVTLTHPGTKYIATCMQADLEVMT
molecule,measurement,setting,value
CCCCCCCCCOc1ccc2[nH]cc(CCN)c2c1 [5-Nonyloxy-tryptamine],HCV (% I): percent inhibition of HCV replication in cells,[1],100%
same,inhibition at 100 µM,E. coli SSB,67%
same,inhibition at 100 µM,HCV NS3h,-8%
COc1cccc2c1C(=O)c1c(O)c3c(c(O)c1C2=O)C[C@@](O)(C(=O)CO)C[C@@H]3O[C@H]1C[C@H](N)[C@H](O)[C@H](C)O1 [Doxorubicin Hydrochloride],HCV (% I): percent inhibition of HCV replication in cells,[1],100%
same,inhibition at 100 µM,E. coli SSB,90%
same,inhibition at 100 µM,HCV NS3h,8%
C=CC1=C(C(=O)O)N2C(=O)[C@@H](NC(=O)C(=NOCC(=O)O)c3csc(N)n3)[C@H]2SC1.O [HMS2052E19],HCV (% I): percent inhibition of HCV replication in cells,[1],<0%
same,SSB binding inhibition relative to NS3h binding inhibition,E. coli SSB,3–4 times
same,SSB (% I): percent inhibition of SSB binding to Cy5-dT15,E. coli SSB,95%
same,NS3h (% I): percent inhibition of NS3h binding to Cy5-dT15,HCV NS3h,28%
CS(=O)(=O)Nc1ccc(Cc2noc(-c3ccc4[nH]cc(CCN)c4c3)n2)cc1.O [L 694247],HCV (% I): percent inhibition of HCV replication in cells,[1],<0%
same,SSB (% I): percent inhibition of SSB binding to Cy5-dT15,E. coli SSB,37%
same,NS3h (% I): percent inhibition of NS3h binding to Cy5-dT15,HCV NS3h,3%
O=C1c2c(O)ccc(O)c2C(=O)c2c(NCCNCCO)ccc(NCCNCCO)c21 [Mitoxantrone],inhibition at 100 µM,E. coli SSB,121%
same,NS3h (% I): percent inhibition of NS3h binding to Cy5-dT15,HCV NS3h; 100 µM,125%
same,NS3h (% I): percent inhibition of NS3h binding to Cy5-dT15,"HCV NS3h; listed as mitoxantrone, 100 µM",more than 50%
CN(C)[C@@H]1C(O)=C(C(=O)NCN2CCCC2)C(=O)[C@@]2(O)C(O)=C3C(=O)c4c(O)cccc4[C@@](C)(O)[C@H]3C[C@@H]12 [Rolitetracycline],HCV (% I): percent inhibition of HCV replication in cells,[1],<0%
same,inhibition at 100 µM,E. coli SSB,45%
same,inhibition at 100 µM,HCV NS3h,-4%
Cl.NC1CCN(c2cccc(Cl)n2)CC1 [SR 57227A],HCV (% I): percent inhibition of HCV replication in cells,[1],12%
same,SSB (% I): percent inhibition of SSB binding to Cy5-dT15,E. coli SSB,133%
same,NS3h (% I): percent inhibition of NS3h binding to Cy5-dT15,HCV NS3h,–1%
CC(O)CO.N[C@@H](C(=O)N[C@@H]1C(=O)N2C(C(=O)O)=C(CSc3cn[nH]n3)CS[C@H]12)c1ccc(O)cc1 [Seapuron],HCV (% I): percent inhibition of HCV replication in cells,[1],<0%
same,SSB binding inhibition relative to NS3h binding inhibition,E. coli SSB,3–4 times
same,SSB (% I): percent inhibition of SSB binding to Cy5-dT15,E. coli SSB,56%
same,NS3h (% I): percent inhibition of NS3h binding to Cy5-dT15,HCV NS3h,22%
C=CC1=C(C(=O)O)N2C(=O)[C@@H](NC(=O)C(=NO)c3csc(N)n3)[C@H]2SC1 [Spectrum 001824],HCV (% I): percent inhibition of HCV replication in cells,[1],5.8%
same,SSB (% I): percent inhibition of SSB binding to Cy5-dT15,E. coli SSB,96%
same,NS3h (% I): percent inhibition of NS3h binding to Cy5-dT15,HCV NS3h,11%
"O=c1c2cc(F)c(F)cc2sn1-c1ccccc1 [compound 2, 5,6-Difluoro-2-phenylbenzo[d]isothiazol-3(2H)-one]",antiviral potency relative to ebsulfur/ebselen (times more potent),[2],~10 times
same,therapeutic index (CC50/EC50),[2],~1
"O=c1c2ccc(Br)cc2sn1-c1ccccc1 [compound 3, 6-Bromo-2-phenylbenzo[d]isothiazol-3(2H)-one]",antiviral potency relative to ebsulfur/ebselen (times more potent),[2],~10 times
same,therapeutic index (CC50/EC50),[2],~1
"O=C(CCn1sc2ccccc2c1=O)Nc1ccccc1 [compound 13, 3-(3-Oxobenzo[d]isothiazol-2(3H)-yl)-N-phenylpropanamide]",decrease in the ability to inhibit HCV helicase (longer linker),HCV NS3h; relative to peptide-linker analogues,10 fold
"O=c1cc(-c2ccccc2)sn1-c1ccccc1 [compound 14, 2,5-Diphenylisothiazol-3(2H)-one]",ability to inhibit HCV helicase binding to DNA (in words),HCV NS3h,complete loss of activity
"Cn1c2ccccc2c(=O)n1-c1ccccc1 [compound 15, 1-Methyl-2-phenyl-1H-indazol-3(2H)-one]",ability to inhibit HCV helicase binding to DNA (in words),HCV NS3h,complete loss of activity
UUUUUUUUUUUUUUU (ssRNA) [Cy5-rU15],binding result,NS3h_1b(con1) [3],binds
same,binding result,SSB,binds
TTTTTTTTTTTTTTT (ssDNA) [Cy5-dT15],binding result,SSB,binds
same,binding result,NS3h_1b(con1) [4],binds
TTTTTTTTTTTTTTTTTTTT (ssDNA) [Cy5-dT20],binding signal,NS3h_2a(JFH1),~2 Ka relative to NS3h_1b(con1)
same,binding signal,NS3h_1b(con1) [5],1 Ka relative to NS3h_1b(con1)
